Results published in ChEMBL document CHEMBL1149300, “Novel retinoic acid metabolism blocking agents endowed with multiple biological activities are efficient growth inhibitors of human breast and prostate cancer cells in vitro and a human breast tumor xenograft in nude mice” (J Med Chem, 2004).
Active and inactive are the calls of the source. The calls are words filed in the database; no cut-off is given here.

What was measured:
[1] = Inhibition of ATRA hydroxylase in Syrian golden hamster liver microsome assessed ATRA metabolism using [11.12-3H]-ATRA; type: microsomes, Mesocricetus auratus
Procedure, shortened: (§1)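 Microsomes from male Syrian golden hamster liver, or from T47D cells pretreated with 1 µM ATRA. Incubation in 0.1 M phosphate buffer pH 7.4 with NADPH, MgCl2 and BSA, inhibitor in DMSO; 3 min preincubation at 37 °C, then [11,12-3H]-ATRA for 30 min at 37 °C under oxygen. Ethyl acetate extraction, reverse-phase HPLC with radiometric detection; percent polar metabolites; IC50 from dose-response curves.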

[2] = biological target: T1, Retinoic acid receptor alpha (Homo sapiens, UniProt P10276); assay: Displacement of [11,12-3H]ARTA from RARalpha
T1 sequence (P10276 whole entry): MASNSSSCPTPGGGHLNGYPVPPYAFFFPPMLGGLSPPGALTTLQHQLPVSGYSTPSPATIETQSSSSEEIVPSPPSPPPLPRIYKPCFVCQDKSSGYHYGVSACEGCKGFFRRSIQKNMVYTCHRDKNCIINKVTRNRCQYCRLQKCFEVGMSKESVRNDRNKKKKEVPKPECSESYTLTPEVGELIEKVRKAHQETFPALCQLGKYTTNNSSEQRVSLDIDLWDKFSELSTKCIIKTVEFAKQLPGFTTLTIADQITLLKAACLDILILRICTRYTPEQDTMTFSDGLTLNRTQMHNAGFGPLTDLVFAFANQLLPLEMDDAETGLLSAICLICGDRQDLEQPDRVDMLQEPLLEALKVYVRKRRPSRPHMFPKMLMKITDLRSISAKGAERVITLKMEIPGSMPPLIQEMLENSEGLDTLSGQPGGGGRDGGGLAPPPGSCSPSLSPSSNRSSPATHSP
Procedure, shortened: (§2)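 Recombinant S-Tag RARα, RARβ or RARγ fusion protein extracts (10-30 µg/mL total protein) in HEPES pH 7.9 binding buffer. Incubated with 1 nM [3H]all-trans-RA and 0-500 nM test compound for 3 h at 27 °C.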

[3] = biological target: T2, Retinoic acid receptor beta (Homo sapiens, UniProt P10826); assay: Displacement of [11,12-3H]ARTA from RARbeta; procedure, shortened: as §2
T2 sequence (P10826 whole entry): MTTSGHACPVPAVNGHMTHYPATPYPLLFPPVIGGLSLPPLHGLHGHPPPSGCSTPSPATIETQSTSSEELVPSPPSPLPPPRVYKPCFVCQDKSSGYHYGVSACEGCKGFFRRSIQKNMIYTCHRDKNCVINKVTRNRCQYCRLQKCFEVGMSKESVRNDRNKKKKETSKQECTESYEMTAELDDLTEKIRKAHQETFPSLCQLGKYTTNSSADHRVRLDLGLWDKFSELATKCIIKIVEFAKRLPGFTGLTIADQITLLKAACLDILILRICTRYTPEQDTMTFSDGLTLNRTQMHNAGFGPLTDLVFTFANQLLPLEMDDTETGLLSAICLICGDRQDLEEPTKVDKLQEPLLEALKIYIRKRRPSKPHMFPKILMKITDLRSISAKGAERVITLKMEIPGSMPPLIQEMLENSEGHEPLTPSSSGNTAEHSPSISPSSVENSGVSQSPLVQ

[4] = Displacement of [11,12-3H]ARTA from RARgamma; set-up: species or system Homo sapiens
Procedure, shortened: as §2, with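 “°C. Nonspecific binding measured with a 200-fold excess of unlabeled RA; IC50 from dose-response curves, at least two experiments.” for “°C.”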

LNCaP [5] = assay: Induction of cell differentiation in human LNCaP cells after 6 days; type: functional, cell-based
Procedure, shortened: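 LNCaP cells given 1 µM compound, alone or with 1 µM ATRA, for 6 days. Lysates (50 µg) run on 10% SDS-PAGE and Western blotted with anti-cytokeratin 8/18, β-actin as control. ECL detection; band intensity by densitometry taken as the differentiation marker.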

Cytochrome P450 26A1 [6] = biological target: T3, Cytochrome P450 26A1 (Homo sapiens, UniProt O43174); assay: Inhibition of ATRA-induced CYP26 in human MCF7 cells assessed ATRA as metabolism using [11.12-3H]-ATRA; type: functional, cell-based
T3 sequence (O43174 whole entry): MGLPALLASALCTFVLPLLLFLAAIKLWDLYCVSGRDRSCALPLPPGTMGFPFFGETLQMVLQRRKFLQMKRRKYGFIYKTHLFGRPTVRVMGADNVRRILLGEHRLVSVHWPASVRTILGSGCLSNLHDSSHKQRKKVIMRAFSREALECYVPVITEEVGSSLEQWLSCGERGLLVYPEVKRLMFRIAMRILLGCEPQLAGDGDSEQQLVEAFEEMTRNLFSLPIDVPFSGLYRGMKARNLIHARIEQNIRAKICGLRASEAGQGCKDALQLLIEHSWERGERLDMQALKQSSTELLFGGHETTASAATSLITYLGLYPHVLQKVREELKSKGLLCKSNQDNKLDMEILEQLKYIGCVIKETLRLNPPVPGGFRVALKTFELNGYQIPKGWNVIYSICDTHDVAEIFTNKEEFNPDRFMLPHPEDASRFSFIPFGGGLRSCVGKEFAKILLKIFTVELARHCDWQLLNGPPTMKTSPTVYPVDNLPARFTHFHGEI
Procedure, shortened: (§3)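 MCF-7 or T47D cells (1 × 10^6 per well) induced with 1 µM ATRA for 12-15 h, washed, then given inhibitor (0.0001-10 µM, ethanol stock) plus 0.001 µM [11,12-3H]-ATRA for 5 h. Media and cells extracted with ethyl acetate; metabolites measured by reverse-phase HPLC with radiometric detection; IC50 from dose-response curves.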

Cytochrome P450 26A1 [7] = biological target: T3, Cytochrome P450 26A1; assay: Inhibition of ATRA-induced CYP26 in human T47D cells assessed as ATRA metabolism using [11.12-3H]-ATRA; type: functional, cell-based; procedure, shortened: as §3
Cytochrome P450 26A1 [8] = biological target: T3, Cytochrome P450 26A1; assay: Inhibition of ATRA-induced CYP26 in human T47D cell microsome assessed as ATRA metabolism using [11.12-3H]-ATRA; type: functional, microsomes; procedure, shortened: as §1
MCF7 [9] = assay: Growth inhibition of human MCF7 cells after 6 days by MTT assay; type: functional, cell-based; conditions: MCF7, 144 h
Procedure, shortened: (§4)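 MCF-7 (IMEM, 5% FBS) or T47D (RPMI 1640, 10% FBS) cells, 1 × 10^4 per well, adhered ~18 h, then exposed to 0.0001-10 µM drug (ethanol) for 6 days with media and drug renewed on day 4. MTT for 2 h, formazan dissolved in DMSO, A540. Triplicate wells, 2-3 experiments; IC50 by nonlinear regression.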

T47D [10] = assay: Growth inhibition of human T47D cells after 6 days by MTT assay; type: functional, cell-based; conditions: 144 h; procedure, shortened: as §4
MDA-MB-231 [11] = assay: Growth inhibition of human MDA-MB-231 cells up to 10 uM after 6 days by MTT assay; type: functional, cell-based
LNCaP [12] = assay: Growth inhibition of human LNCaP cells after 6 days by MTT assay; type: functional, cell-based; conditions: 144 h
Procedure, shortened: (§5)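 LNCaP cells (1 × 10^4) on poly-L-lysine-coated wells, attached 36 h; PC-3 cells (1 × 10^4), uncoated, attached 24 h; both in RPMI 1640. Treated with a concentration range of drug for 6 days, medium changed every 3 days. MTT read-out at 540 nm; IC50 by nonlinear regression from at least two experiments.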

PC-3 = assay: Growth inhibition of human PC3 cells after 6 days by MTT assay; type: functional, cell-based; conditions: PC-3, 144 h; procedure, shortened: as §5
MCF7 [13] = assay: Induction of apoptosis in human MCF7 cells at 1 uM for 6 days by TUNEL assay; type: functional, cell-based
Procedure, shortened: (§6)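 MCF-7 or T47D cells exposed to 1 µM compound for 6 days, then trypsinized, fixed in 1% paraformaldehyde and stored in 70% ethanol at -20 °C overnight. TdT/BrdUTP labeling (APO-BRDU TUNEL), fluorescein anti-BrdU plus PI/RNase stain; apoptotic cells counted by flow cytometry.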

T47D [14] = assay: Induction of apoptosis in human T47D cells at 1 uM for 6 days by TUNEL assay; type: functional, cell-based; procedure, shortened: as §6
MCF7 [15] = assay: Reduction of tumor growth in MCF7 cells xenografted ovariectomized mouse at 0.033 mmol/kg, sc for 6 weeks relative to control; type: functional, Homo sapiens; set-up: scale not given: the % may be the effect or the level left
Procedure, shortened: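 Female ovariectomized nude mice received estrogen pellets. MCF-7 cells (2 × 10^6 in Matrigel) were injected sc into both flanks and grown 4-5 weeks to 200-300 mm3. Groups of n = 5 were dosed sc once daily, 6 days/week for 6 weeks, vehicle 0.3% HPC, 200 µL. Tumors were measured weekly by caliper, volume = (4/3)πr1²r2, and change was compared with vehicle controls.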

MDA-MB-231 [16] = assay: Growth inhibition of human MDA-MB-231 cells after 6 days by MTT assay; type: functional, cell-based; conditions: MDA-MB-231, 144 h
Cytochrome P450 26A1 [17] = biological target: T3, Cytochrome P450 26A1; assay: Inhibition of ATRA-induced CYP26 in human MCF7 cells assessed as ATRA metabolism using [11.12-3H]-ATRA up to 10 uM; type: functional, cell-based
Procedure, shortened: (§7)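 Cells seeded at 1 × 10^6 per well and pretreated with 1 µM ATRA for 12-15 h to induce CYP26. After washing, they were incubated 5 h with inhibitor (0.0001-10 µM) plus 0.001 µM [11,12-3H]-ATRA; stocks were in 95% ethanol. […] IC50 was taken from dose-response curves.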

Cytochrome P450 26A1 [18] = biological target: T3, Cytochrome P450 26A1; assay: Inhibition of ATRA-induced CYP26 in human T47D cells assessed as ATRA metabolism using [11.12-3H]-ATRA up to 10 uM; type: functional, cell-based; procedure, shortened: as §7

Row | IC50 [1] | IC50 [2] | IC50 [3] | IC50 [4] | IC50 (Cytochrome P450 26A1 [8]) | Compound | other results
1 | 119 nM | 100 nM | 175 nM | 65 nM | – | CC1=C(/C=C/C(C)=C/C=C/C(C)=C\C(=O)O)C(C)(C)CCC1n1ccnc1 (racemic) | Ki [1]: 4.12 nM
2 | 5.84 nM | > 1000 nM | 1000 nM | 700 nM | – | CC1=C(/C=C/C(C)=C/C=C/C(C)=C/C(=O)O)C(C)(C)CCC1n1cncn1 (racemic) | –
3 | 2 nM | – | – | – | – | COC(=O)/C=C(C)/C=C/C=C(C)/C=C/C1=C(C)C(n2cncn2)CCC1(C)C (racemic) | –
4 | 46.7 nM | 410 nM | 250 nM | 300 nM | – | CC1=C(/C=C/C(C)=C/C=C/C(C)=C/C(=O)O)C(C)(C)CCC1n1cnnc1 (racemic) | –
5 | 2.33 nM | 20 nM | 175 nM | 45 nM | 2.4 nM | CC1=C(/C=C/C(C)=C/C=C/C(C)=C/C(=O)O)C(C)(C)CCC1n1ccnc1 (racemic) | Activity (LNCaP [5]): Active; Ki [1]: 0.22 nM; IC50 (Cytochrome P450 26A1 [6]): 10.9 nM; IC50 (Cytochrome P450 26A1 [7]): 6.3 nM; IC50 (MCF7 [9]): 490 nM; IC50 (T47D [10]): 3 nM; Activity (MDA-MB-231 [11]): inactive; IC50 (LNCaP [12]): 10000 nM; IC50 (PC-3): 7700 nM; Activity (MCF7 [13]): Active; Activity (T47D [14]): Active; Activity (MCF7 [15]): 85.2%
6 | – | – | – | – | 800 nM | COC(=O)/C=C(C)/C=C/C=C(C)/C=C/C1=C(C)[C@H](n2ccnc2)CCC1(C)C (stereo in doubt; (+)-5) | IC50 (Cytochrome P450 26A1 [7]): 6000 nM
7 | – | – | – | – | 680 nM | COC(=O)/C=C(C)/C=C/C=C(C)/C=C/C1=C(C)[C@H](n2ccnc2)CCC1(C)C (stereo in doubt; (-)-5) | IC50 (Cytochrome P450 26A1 [7]; t47d): 6000 nM
8 | 31800 nM | – | – | – | – | CC1=C(/C=C/C(C)=C/C=C/C(C)=C/C(=O)Nc2ccc(O)cc2)C(C)(C)CCC1 [FENRETINIDE] | IC50 (MCF7 [9]): 150 nM; IC50 (MDA-MB-231 [16]): 7700 nM; IC50 (LNCaP [12]): 7500 nM; IC50 (PC-3): 3600 nM
9 | 6000 nM | – | – | – | – | Clc1cccc(C(c2ccc3[nH]cnc3c2)n2ccnc2)c1 (centres undefined) [LIAROZOLE] | Activity (Cytochrome P450 26A1 [17]): Not Active; Activity (Cytochrome P450 26A1 [18]): Not Active

Row | Compound | IC50 [1] | IC50 [2] | IC50 [3] | IC50 [4] | IC50 (Cytochrome P450 26A1 [8]) | other results
10 | CC(=O)N1CCN(c2ccc(OCC3COC(Cn4ccnc4)(c4ccc(Cl)cc4Cl)O3)cc2)CC1 (centres undefined) [KETOCONAZOLE] | 34000 nM | – | – | – | – | –
